Experimental findings from paper PMC7079967 (Medicinal Chemistry Research, 2016) are described below.

What all share (type): cell-based
Test [1] has as its system murine leukemia cells (L1210). In words: Antiproliferative. Conditions: Mus musculus, L1210, 48 h, read-out: IC50 L1210. The procedure, abridged:
(§1)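 Cells in growth medium proliferated with variable concentrations of test compound at 37 °C in a humidified CO2-controlled atmosphere. Incubation was 48 h for L1210 and 96 h for HeLa. Cell number was then counted with a Coulter counter. IC50 was the concentration inhibiting cell proliferation by 50 %.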

Test [2] has as its system human T-lymphocyte cells (CEM). As to the kind of experiment: Antiproliferative. Conditions: 72 h, read-out: IC50 CEM. The gist of the method:
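Human T-lymphocyte CEM cells, suspended in growth medium, were left to proliferate in microtiter wells with varying amounts of test compound at 37 °C in a humidified, CO2-controlled atmosphere. After 72 h, cells were counted with a Coulter counter. IC50 is the concentration that inhibits cell proliferation by 50 %.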

Test [3] deals with human cervix carcinoma cells (HeLa). As to the kind of experiment: Antiproliferative. The note with it: 96 h, read-out: IC50 HeLa. The procedure, abridged: as §1
Test [4] concerns L1210, CEM and HeLa tumor cell lines. In words: Cytostatic activity stated over the three tumor cell lines together.
The subject of a further test is Parainfluenza-3 virus. As to the kind of experiment: Antiviral assay, virus-induced cytopathicity in Vero cells. Conditions: read-out: IC50 Parainfluenza-3 virus. (Damage to the host cells serves as the signal in cytopathic effect assays.)
For another test, the system named is Sindbis virus. Described as above. Conditions: read-out: IC50 Sindbis virus.
In a further test the test system is Reovirus-1. The test is described as above. The note with it: read-out: IC50 Reovirus-1.

Bounds are passed on as bounds.

Broadly, the IC50 is the midpoint of a concentration-inhibition curve. In the case of `O=c1[nH]cc(F)c(=O)[nH]1` [5-Fluorouracil, reference compound], the IC50 came to 0.33 ± 0.17 µM in test [1], 18 ± 5 µM in test [2] and 0.54 ± 0.12 µM in test [3].

Consider `Sc1ncnc2nc[nH]c12` [6-Mercaptopurine, reference compound], for which the IC50 in test [1] stood at 2.8 ± 1.1 µM; in test [2] it was 2.8 ± 1.3 µM; in test [3] it was 1.1 ± 0.1 µM.

Turning to `CC(=O)OC[C@H]1O[C@@H](NC(=O)NC(=O)CCCc2ccc3c(c2)CCCC3)[C@H](OC(C)=O)[C@@H](OC(C)=O)[C@@H]1OC(C)=O` [Compound 6b, N-4-(5,6,7,8-Tetrahydronaphthalen-2-yl)butanoyl-N′-(2,3,4,6-tetra-O-acetyl-β-D-glucopyranosyl)-urea], the IC50 in test [1] is 78 µM; in test [2], 38 ± 10 µM; in test [3], 66 ± 12 µM.

As for `CC(=O)OC[C@H]1O[C@@H](NC(=O)NC(=O)COc2ccc(-c3ccccc3)cc2)[C@H](OC(C)=O)[C@@H](OC(C)=O)[C@@H]1OC(C)=O` [Compound 6c, N-2-(Biphenyl-4-yloxy)acetyl-N′-(2,3,4,6-tetra-O-acetyl-β-D-glucopyranosyl)-urea], the IC50 in test [1], in test [2] and in test [3] was > 250 µM in each case.

Turning to `O=C(CCCc1ccc2c(c1)CCCC2)NC(=O)N[C@@H]1O[C@H](CO)[C@@H](O)[C@H](O)[C@H]1O` [Compound 7b, N-4-(5,6,7,8-Tetrahydronaphthalen-2-yl)butanoyl-N′-(β-D-glucopyranosyl)-urea], the IC50 in test [1], in test [2] and in test [3] was > 250 µM in each case.

With `O=C(COc1ccc(-c2ccccc2)cc1)NC(=O)N[C@@H]1O[C@H](CO)[C@@H](O)[C@H](O)[C@H]1O` [Compound 7c, N-2-(Biphenyl-4-yloxy)acetyl-N′-(β-D-glucopyranosyl)-urea], the “cytostatic potential, fold lower than 6-mercaptopurine” value in test [4] (compared with 6-mercaptopurine over L1210, CEM, HeLa) was 5- to 15 fold. The IC50 was 9 to 24 µM in test [4] (read-out: IC50, cytostatic activity against the three tumor cell lines); 9 ± 5.9 µM in test [1]; 24 ± 1 µM in test [2]; 19 ± 3 µM in test [3].

For the compound `NC(=O)c1ncn([C@@H]2O[C@H](CO)[C@@H](O)[C@H]2O)n1` [Ribavirin], the figures for the IC50 with Parainfluenza-3 virus, in the test with Sindbis virus and in the test on Reovirus-1 were 250 µM, > 250 µM and > 250 µM, respectively.
